Source: ChEMBL document CHEMBL1137528, “Preparation of tetrahydroimidazo[2,1-a]isoquinolines and their use as inhibitors of gastric acid secretion” (Bioorg Med Chem, 2007)

Key:
[1] = Inhibition of H+/K+ ATPase in hog gastric mucosa; format: tissue-based, Sus scrofa
Procedure, shortened: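 Hog gastric H+/K+-ATPase (0.5–1 µg/100 µl), nigericin 1:1 with enzyme. Buffer 4 mM Pipes/8 mM Tris pH 7.4, 0.25 M sucrose, 1 mM MgCl2, 1 mM KCl as stimulant. Compounds 1e-4 to 1e-9 M final from DMSO stocks. Started with 1 mM Na-ATP, 30 min at room temperature. Phosphate read by malachite green at 680 nm; sigmoidal fit gives IC50.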

[2] = tested on: Gastric gland; assay: Effect on acid secretion in rabbit intact gastric glands assessed as inhibition of [14C][…] accumulation; format: functional, tissue-based; details: Oryctolagus cuniculus
Procedure, shortened: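 Glands stimulated with 1 mM dibutyryl cAMP with or without inhibitor (3 nM–100 µM). Stopped by centrifugation, 10 s at 20,000g. 14C-aminopyrine radioactivity measured in supernatant and in NaOH-dissolved pellet. Accumulation taken from the pellet/supernatant ratio, normalized to gland wet/dry weight. IC50 obtained by fitting the expected inhibition equation.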

[3] = Dissociation constant, pKa of the compound; format: physicochemical
Procedure, shortened: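 Potentiometric co-solvent titration in 0.15 mol/l KCl over pH 2.0–11.0 at 25 °C. Methanol used as co-solvent in varying portions, with 0.5 mol/l KOH and HCl as titrants.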

[4] = Distribution coefficient, log D at pH 7.4; format: physicochemical; details: octanol/water
Procedure, shortened: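 Potentiometric titration, pH 2.0–11.0, 25 °C, in 0.15 mol/l KCl mixed with water-saturated 1-octanol in varying octanol portions. Titrants were 0.5 mol/l KOH and HCl. Distribution coefficients between 1-octanol and aqueous KCl were derived from these titrations.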

**Q.** Which “Log IC50” value [1] does the source give for `COCCNC(=O)c1cn2c(C)c(C)nc2c2c1CCC(c1ccccc1)C2` (configuration not stated) here?
**A.** The value was -4.9.

**Q.** And the IC50 [2]?
**A.** Its IC50 is 1260 nM.

**Q.** What about the pKa [3] of the same compound?
**A.** Its pKa is 7.22.

**Q.** What about the logD [4] of the same compound?
**A.** Its logD is 3.31.

**Q.** For `Cc1cn2cc(C(=O)N(C)C)c3c(c2n1)CC(c1ccccc1)CC3` (configuration not stated), which “Log IC50” value [1] is on record?
**A.** The value was -4.8.

**Q.** What about the IC50 [2] of the same compound?
**A.** Its IC50 is 7940 nM.

**Q.** And the pKa [3]?
**A.** Its pKa is 6.67.

**Q.** And the logD [4]?
**A.** The logD was 2.77.

**Q.** For `COCc1cn2c(C)c(C)nc2c2c1CCC(c1ccccc1)C2` (configuration not stated), which “Log IC50” value [1] is on record?
**A.** Its value is -6.3.

**Q.** What about the IC50 [2] of the same compound?
**A.** Its IC50 is 2000 nM.

**Q.** And the pKa [3]?
**A.** Its pKa is 7.79.

**Q.** And the logD [4]?
**A.** The logD was 3.93.

**Q.** Which results are given for `Cc1cn2ccc3c(c2n1)CC(c1ccccc1)CC3` (configuration not stated)?
**A.** Log IC50 [1]: -5.1; IC50 [2]: 7940 nM; pKa [3]: 7.63; logD [4]: 3.81

**Q.** Which “Log IC50” value [1] does the source give for `Cc1nc2c3c(c(C(=O)N(C)C)cn2c1CO)CCC(c1ccccc1)C3` (configuration not stated) here?
**A.** The value was -5.5.

**Q.** What about the IC50 [2] of the same compound?
**A.** The IC50 was 10000 nM.

**Q.** What about the pKa [3] of the same compound?
**A.** Its pKa is 6.32.

**Q.** What about the logD [4] of the same compound?
**A.** Its logD is 2.23.

**Q.** With `Cc1nc2c3c(c(C(=O)N(C)C)cn2c1C)CCC(c1ccccc1)C3` (configuration not stated) as the compound, how does the “Log IC50” value [1] read?
**A.** Its value is -6.

**Q.** And the IC50 [2]?
**A.** Its IC50 is 398 nM.

**Q.** What about the pKa [3] of the same compound?
**A.** The pKa was 7.16.

**Q.** What about the logD [4] of the same compound?
**A.** Its logD is 2.9.

**Q.** With `Cc1nc2c3c(ccn2c1CC#N)CCC(c1ccccc1)O3` (configuration not stated) as the compound, how does the “Log IC50” value [1] read?
**A.** The value was -7.

**Q.** What about the IC50 [2] of the same compound?
**A.** Its IC50 is 63.1 nM.

**Q.** Which “Log IC50” value [1] does the source give for `Cc1nc2c3c(c(C(N)=O)cn2c1C)CCC(c1ccccc1)C3` (configuration not stated) here?
**A.** The value was -5.9.

**Q.** And the IC50 [2]?
**A.** The IC50 was 2000 nM.

**Q.** And the pKa [3]?
**A.** The pKa was 7.26.

**Q.** What about the logD [4] of the same compound?
**A.** The logD was 3.21.

**Q.** What does the source list for `CNC(=O)c1cn2c(C)c(C)nc2c2c1CCC(c1ccccc1)C2` (configuration not stated)?
**A.** Log IC50 [1]: -6.2; IC50 [2]: 1000 nM

**Q.** For `Cc1nc2c3c(c(C(=O)NCCO)cn2c1C)CCC(c1ccccc1)C3` (configuration not stated), which “Log IC50” value [1] is on record?
**A.** Its value is -5.9.

**Q.** And the IC50 [2]?
**A.** Its IC50 is 10000 nM.

**Q.** What about the pKa [3] of the same compound?
**A.** Its pKa is 7.22.

**Q.** And the logD [4]?
**A.** Its logD is 2.81.

**Q.** What does the source list for `Cc1nc2c3c(c(C(=O)N4CCCC4)cn2c1C)CCC(c1ccccc1)C3` (configuration not stated)?
**A.** Log IC50 [1]: -5.9; IC50 [2]: 316 nM; pKa [3]: 7.2; logD [4]: 3.37

**Q.** Which “Log IC50” value [1] does the source give for `Cc1nc2c3c(c(C(=O)N4CCOCC4)cn2c1C)CCC(c1ccccc1)C3` (configuration not stated) here?
**A.** The value was -5.

**Q.** What about the IC50 [2] of the same compound?
**A.** The IC50 was 6310 nM.

**Q.** And the pKa [3]?
**A.** Its pKa is 7.05.

**Q.** And the logD [4]?
**A.** The logD was 2.76.

**Q.** Which results are given for `Cc1nc2c3c(c(C(=O)N(C)C)cn2c1Br)CCC(c1ccccc1)C3` (configuration not stated)?
**A.** Log IC50 [1]: -4.9; IC50 [2]: 10000 nM; pKa [3]: 5.11; logD [4]: 3.8

**Q.** For `Cc1nc2c3c(ccn2c1C)CCC(c1ccccc1)C3` (configuration not stated), which “Log IC50” value [1] is on record?
**A.** The value was -6.6.

**Q.** And the IC50 [2]?
**A.** The IC50 was 794 nM.

**Q.** What about the pKa [3] of the same compound?
**A.** Its pKa is 8.05.

**Q.** And the logD [4]?
**A.** The logD was 3.9.
